Active and inactive are the calls of the source. The rule behind the calls is not given here.
Key:
[1] = (§1) Cytotoxicity against human PC3 cells assessed as growth inhibition at 50 uM after 48 hrs by SRB assay; format: functional; conditions: PC-3, 48 h, read-out: GI
Procedure, shortened: (§2)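 PC-3 cells (NCI) were grown in RPMI-1640 with 10% FBS, 2 mM L-glutamine, antibiotics/amphotericin B and 1% nonessential amino acids at 37 °C in 5% CO2. Viability exceeded 95% (trypan blue). Cells were seeded at 5000–10000/well, given 24 h, then exposed 48 h to 50 µM compound. Cells were fixed in cold TCA, stained with 0.4% SRB and read at 515 nm after Tris solubilization. Inhibition = 100 − (sample/vehicle absorbance × 100).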

[2] = Cytotoxicity against Swiss mouse primary peritoneal macrophages assessed as growth inhibition at 50 uM after 48 hrs by MTT assay; conditions: for inhibition at 48 h, 50 µM: Swiss, primary peritoneal macrophages, read-out: GI; for growth inhibition (GI): peritoneal macrophage cell, 48 h, 50 µM
[3] = target: T1, 3-oxo-5-alpha-steroid 4-dehydrogenase 1 (Rattus norvegicus, UniProt P24008); experiment: Inhibition of rat liver 5alpha-reductase type 1 assessed as conversion of [3H]testosterone to dihydrotestosterone
T1 sequence (P24008 whole entry): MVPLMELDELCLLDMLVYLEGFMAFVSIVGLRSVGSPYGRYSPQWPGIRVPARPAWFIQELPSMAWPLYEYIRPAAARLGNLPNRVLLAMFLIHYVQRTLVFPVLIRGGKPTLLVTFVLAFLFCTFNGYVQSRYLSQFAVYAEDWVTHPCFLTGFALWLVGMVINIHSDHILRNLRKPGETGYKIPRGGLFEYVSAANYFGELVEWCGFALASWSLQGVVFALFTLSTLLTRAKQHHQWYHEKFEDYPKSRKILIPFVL
Procedure, shortened: (§3)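 Each reaction contained 1 mM DTT in 40 mM sodium phosphate, 2 nM [3H]T and 2 mM NADPH. Type 1 ran at pH 8.0 with 6.31 µM T added and 90 µg solubilized rat liver microsomal protein. Type 2 ran at pH 6.5 with 50 µg human prostate membrane protein. Inhibitors were tested at 1e-11–1e-3 M, in duplicate, 60 min at 37.5 °C. Reactions were stopped with dichloromethane, DHT separated by TLC and radioscanned, and IC50 taken from inhibition curves.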

[4] = target: T2, 3-oxo-5-alpha-steroid 4-dehydrogenase 2 (Homo sapiens, UniProt P31213); experiment: Inhibition of human prostate 5alpha-reductase type 2 assessed as conversion of [3H]testosterone to dihydrotestosterone; parameters: species or system Prostate gland; procedure, shortened: as §3
T2 sequence (P31213 whole entry): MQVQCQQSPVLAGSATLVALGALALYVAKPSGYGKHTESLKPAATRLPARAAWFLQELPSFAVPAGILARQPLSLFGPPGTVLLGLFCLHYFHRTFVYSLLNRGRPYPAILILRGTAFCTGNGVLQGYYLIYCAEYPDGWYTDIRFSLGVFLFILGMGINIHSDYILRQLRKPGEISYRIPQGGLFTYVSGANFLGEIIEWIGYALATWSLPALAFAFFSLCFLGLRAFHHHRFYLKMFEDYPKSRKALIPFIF

PC-3 = experiment: as §1; format: functional; procedure, shortened: as §2

IC50 ([3]; read-out: IC50) | IC50 [4] | SMILES | inhibition of growth at 50 µM [1] | inhibition at 48 h, 50 µM [2] | growth inhibition (GI) (PC-3) | growth inhibition (GI) [2] | IC50 [3] | IC50 ([4]; read-out: IC50)
320 µM | Not Active | C[C@]12CC[C@H](OC(=O)c3ccc(F)cc3)CC1=CC[C@@H]1[C@@H]2CC[C@]2(C)C(n3ccnc3)=C(C=O)C[C@@H]12 | 100% | 30.1% | – | – | – | –
250 µM | Not Active | C[C@]12CC[C@H](OC(=O)C3CCC3)CC1=CC[C@@H]1[C@@H]2CC[C@]2(C)C(n3ccnc3)=C(C=O)C[C@@H]12 | – | – | inactive | Non-toxic | – | –
100 µM | Not Active | C[C@]12CC[C@H](OC(=O)c3ccc(Cl)cc3)CC1=CC[C@@H]1[C@@H]2CC[C@]2(C)C(n3ccnc3)=C(C=O)C[C@@H]12 | 98.2% | 29.2% | – | – | – | –
200 µM | Not Active | C[C@]12CC[C@H](OC(=O)C3CC3)CC1=CC[C@@H]1[C@@H]2CC[C@]2(C)C(n3ccnc3)=C(C=O)C[C@@H]12 | 100% | 41.5% | – | – | – | –
– | Not Active | CC(=O)O[C@H]1CC[C@@]2(C)C(=CC[C@@H]3[C@@H]2CC[C@]2(C)C(n4ccnc4)=C(C=O)C[C@@H]32)C1 | 56.5% | 36.2% | – | – | Not Active | –
265 µM | Not Active | C[C@]12CC[C@H](OC(=O)C3CCCC3)CC1=CC[C@@H]1[C@@H]2CC[C@]2(C)C(n3ccnc3)=C(C=O)C[C@@H]12 | – | – | inactive | Non-toxic | – | –
300 µM | Not Active | C[C@]12CC[C@H](OC(=O)c3ccc(I)cc3)CC1=CC[C@@H]1[C@@H]2CC[C@]2(C)C(n3ccnc3)=C(C=O)C[C@@H]12 | – | – | inactive | Non-toxic | – | –
300 µM | Not Active | C[C@]12CC[C@H](OC(=O)C3CCCCC3)CC1=CC[C@@H]1[C@@H]2CC[C@]2(C)C(n3ccnc3)=C(C=O)C[C@@H]12 | – | – | inactive | Non-toxic | – | –
94.5 µM | Not Active | C[C@]12CC[C@H](OC(=O)c3ccc(Br)cc3)CC1=CC[C@@H]1[C@@H]2CC[C@]2(C)C(n3ccnc3)=C(C=O)C[C@@H]12 | 100% | 40.3% | – | – | – | –

The next lines start with the molecule.

SMILES | IC50 ([3]; read-out: IC50) | IC50 [4] | inhibition of growth at 50 µM [1] | inhibition at 48 h, 50 µM [2] | growth inhibition (GI) (PC-3) | growth inhibition (GI) [2] | IC50 [3] | IC50 ([4]; read-out: IC50)
C[C@]12CC[C@H](OC(=O)C3CCC3)CC1=CC[C@@H]1[C@@H]2CC[C@]2(C)C(Cl)=C(C=O)C[C@@H]12 | – | – | – | – | inactive | Non-toxic | Not Active | 0.013 µM
C[C@]12CC[C@H](OC(=O)C3CCCCC3)CC1=CC[C@@H]1[C@@H]2CC[C@]2(C)C(Cl)=C(C=O)C[C@@H]12 | – | – | – | – | inactive | Non-toxic | Not Active | 0.008 µM
CC(=O)O[C@H]1CC[C@@]2(C)C(=CC[C@@H]3[C@@H]2CC[C@]2(C)C(Cl)=C(C=O)C[C@@H]32)C1 | – | – | – | – | inactive | Non-toxic | Not Active | 0.05 µM
C[C@]12CC[C@H](OC(=O)C3CC3)CC1=CC[C@@H]1[C@@H]2CC[C@]2(C)C(Cl)=C(C=O)C[C@@H]12 | – | – | – | – | inactive | Non-toxic | Not Active | 0.0032 µM
CC(C)(C)NC(=O)[C@H]1CC[C@H]2[C@@H]3CC[C@H]4NC(=O)C=C[C@]4(C)[C@H]3CC[C@]12C [FINASTERIDE] | 630 µM | – | – | – | inactive | Non-toxic | – | –
C[C@]12CC[C@H](OC(=O)C3CCCCCC3)CC1=CC[C@@H]1[C@@H]2CC[C@]2(C)C(n3ccnc3)=C(C=O)C[C@@H]12 | 320 µM | Not Active | – | – | inactive | Non-toxic | – | –
CC(=O)N1CCN(c2ccc(OCC3COC(Cn4ccnc4)(c4ccc(Cl)cc4Cl)O3)cc2)CC1 (stereo not given) [KETOCONAZOLE] | – | Not Active | 85.4% | 41.5% | – | – | – | –
C[C@]12CC[C@H](OC(=O)C3CCCCCC3)CC1=CC[C@@H]1[C@@H]2CC[C@]2(C)C(Cl)=C(C=O)C[C@@H]12 | – | – | – | – | inactive | Non-toxic | Not Active | 0.015 µM
C[C@]12CC[C@H](OC(=O)C3CCCC3)CC1=CC[C@@H]1[C@@H]2CC[C@]2(C)C(Cl)=C(C=O)C[C@@H]12 | – | – | – | – | inactive | Non-toxic | Not Active | 0.05 µM

Reference: ChEMBL document CHEMBL3351945, “Effect of dehydroepiandrosterone derivatives on the activity of 5α-reductase isoenzymes and on cancer cell line PC-3” (Bioorg Med Chem, 2014)
